{"data": "Experimental data gathered from unrelated publications", "note": "Each line is one published result; the experiments were not run side by side."}
{"SMILES": "O=C1NC(=S)S/C1=C\\c1c2ccccc2c(-c2ccc(N(c3ccccc3)c3ccccc3)cc2)c2ccccc12", "organism": "Bacillus cereus", "test": "microbial killing, broth dilution", "system": "ATCC10876", "measurement": "MBC", "result": "> 1000 µg/mL"}
{"SMILES": "COc1cc(-c2cc(=O)c3c(O)cc(O)cc3o2)ccc1O", "organism": "Helicobacter pylori", "test": "microbial growth, broth dilution", "conditions": "62.5 µg/mL", "measurement": "inhibition", "result": "100%"}
{"SMILES": "C[C@@H](O)[C@H]1C(=O)N2C(C(=O)O)=C(S[C@@H]3CN[C@H](C(=O)N(C)C)C3)[C@H](C)[C@H]12", "organism": "Salmonella enterica", "test": "microbial growth, broth dilution", "conditions": "clinical isolate", "measurement": "MIC", "result": "≤ 0.5 µg/mL"}
{"SMILES": "CO/N=C(\\C(=O)N[C@@H]1C(=O)N2C(C(=O)O)=C(CSc3nc(=O)c(=O)[nH]n3C)CS[C@H]12)c1csc(N)n1", "organism": "Salmonella enterica", "test": "microbial growth", "conditions": "20 h, pH 7", "measurement": "MIC", "result": "0.0625 µg/mL"}
{"SMILES": "COC(=O)c1ccc(O)cc1", "organism": "Helicobacter pylori", "test": "microbial growth, broth dilution", "conditions": "125 µg/mL", "measurement": "inhibition", "result": "100%"}
{"SMILES": "CCn1cc(C(=O)O)c(=O)c2ccc(C)nc21", "organism": "Salmonella enterica", "test": "microbial growth", "conditions": "20 h, pH 7", "measurement": "MIC", "result": "2 µg/mL"}
{"SMILES": "O=c1cc(-c2ccc(O)c(O)c2)oc2cc(O)cc(O)c12", "organism": "Helicobacter pylori", "test": "microbial growth, broth dilution", "conditions": "0.98 µg/mL", "measurement": "inhibition", "result": "73.2%"}
{"SMILES": "CN[C@H](CC(C)C)C(=O)N[C@H]1C(=O)N[C@@H](CC(N)=O)C(=O)N[C@H]2C(=O)N[C@H]3C(=O)N[C@H](C(=O)N[C@H](C(=O)O)c4cc(O)cc(O)c4-c4cc3ccc4O)[C@H](O)c3ccc(c(Cl)c3)Oc3cc2cc(c3O[C@@H]2O[C@H](CO)[C@@H](O)[C@H](O)[C@H]2O[C@H]2C[C@](C)(N)[C@H](O)[C@H](C)O2)Oc2ccc(cc2Cl)[C@H]1O", "organism": "Bacillus cereus", "test": "microbial growth, broth dilution", "system": "ATCC10876", "measurement": "MIC", "result": "0.98 µg/mL"}
{"SMILES": "COc1cc(Cc2cnc(N)nc2N)cc(OC)c1OC", "organism": "Salmonella enterica", "test": "microbial growth", "system": "F98, TYPHIMURIUM", "conditions": "20 h, pH 7.2", "measurement": "MIC", "result": "0.25 µg/mL"}
{"SMILES": "CNC1=C([N+](=O)[O-])C2(C(=O)Nc3ccccc32)C2=C(O1)C(=O)c1ccccc1C2=O (stereo not shown)", "organism": "Salmonella enterica", "test": "microbial killing", "system": "TYPHIMURIUM", "measurement": "MBC", "result": "≤ 1000 µg/mL"}
{"SMILES": "CC[C@H]1OC(=O)[C@H](C)[C@@H](O[C@H]2C[C@@](C)(OC)[C@@H](O)[C@H](C)O2)[C@H](C)[C@@H](O[C@@H]2O[C@H](C)C[C@H](N(C)C)[C@H]2O)[C@](C)(OC)C[C@@H](C)C(=O)[C@H](C)[C@@H](O)[C@]1(C)O", "organism": "Helicobacter pylori", "test": "microbial growth, broth dilution", "conditions": "62.5 µg/mL", "measurement": "inhibition", "result": "100%"}
{"SMILES": "Cc1cc(NS(=O)(=O)c2ccc(N)cc2)no1", "organism": "Salmonella enterica", "test": "microbial growth", "system": "F98, TYPHIMURIUM", "conditions": "20 h, pH 7.2", "measurement": "MIC", "result": "64 µg/mL"}
{"SMILES": "CC1(C)S[C@@H]2[C@H](NC(=O)[C@H](N)c3ccccc3)C(=O)N2[C@H]1C(=O)O", "organism": "Salmonella enterica", "test": "microbial growth, agar dilution", "system": "ATCC13311 TYPHIMURIUM", "conditions": "26.93 µM", "measurement": "inhibition", "result": "100%"}
{"SMILES": "O=c1cc(-c2ccc(O)cc2)oc2cc(O)cc(O)c12", "organism": "Helicobacter pylori", "test": "microbial growth, broth dilution", "conditions": "125 µg/mL", "measurement": "inhibition", "result": "100%"}
{"SMILES": "O=C1NC(=S)S/C1=C\\c1ccc(-c2ccc(N(c3ccccc3)c3ccccc3)cc2)c2ccccc12", "organism": "Bacillus cereus", "test": "microbial killing, broth dilution", "system": "ATCC10876", "measurement": "MBC", "result": "> 1000 µg/mL"}
{"SMILES": "O=C(O)c1cn(C2CC2)c2cc(N3CCNCC3)c(F)cc2c1=O", "organism": "Salmonella enterica", "test": "microbial growth", "system": "ENTERITIDIS", "conditions": "20 h, pH 7", "measurement": "MIC", "result": "0.0156 µg/mL"}
{"SMILES": "O=C1NC(=S)N/C1=C\\c1c2ccccc2c(-c2ccc(N(c3ccccc3)c3ccccc3)cc2)c2ccccc12", "organism": "Bacillus cereus", "test": "microbial growth, broth dilution", "system": "ATCC10876", "measurement": "MIC", "result": "> 1000 µg/mL"}
{"SMILES": "O=C(N/N=C/c1ccc([N+](=O)[O-])o1)c1ccc(O)cc1", "organism": "Salmonella enterica", "test": "microbial growth", "system": "ATCC13311 TYPHIMURIUM", "measurement": "MIC90", "result": "0.98 µg/mL"}
{"SMILES": "CS(=O)(=O)c1ccc([C@@H](O)[C@@H](CF)NC(=O)C(Cl)Cl)cc1", "organism": "Salmonella enterica", "test": "microbial growth", "system": "ENTERITIDIS", "conditions": "20 h, pH 7", "measurement": "MIC", "result": "4 µg/mL"}
{"SMILES": "O=C1NC(=S)N/C1=C\\c1ccc(-c2ccc(N(c3ccccc3)c3ccccc3)cc2)cc1", "organism": "Bacillus cereus", "test": "microbial growth, broth dilution", "system": "ATCC10876", "measurement": "MIC", "result": "> 1000 µg/mL"}
{"SMILES": "CC1(C)S[C@@H]2[C@H](NC(=O)[C@H](N)c3ccccc3)C(=O)N2[C@H]1C(=O)O", "organism": "Salmonella enterica", "test": "microbial growth", "system": "ENTERITIDIS", "conditions": "20 h, pH 5.5", "measurement": "MIC", "result": "1 µg/mL"}
{"SMILES": "O=C(O)CN1C(=O)/C(=C/c2c3ccccc3c(-c3ccc(N(c4ccccc4)c4ccccc4)cc3)c3ccccc23)SC1=S", "organism": "Bacillus cereus", "test": "microbial growth, broth dilution", "system": "ATCC10876", "measurement": "MIC", "result": "> 1000 µg/mL"}
{"SMILES": "O=C(O)c1ccc(O)cc1", "organism": "Helicobacter pylori", "test": "microbial growth, broth dilution", "conditions": "31.25 µg/mL", "measurement": "inhibition", "result": "100%"}
{"SMILES": "[H]/N=C(/N)N[C@H]1[C@H](O)[C@@H](O)[C@H](O[C@@H]2O[C@@H](C)[C@](O)(C=O)[C@H]2O[C@@H]2O[C@@H](CO)[C@H](O)[C@@H](O)[C@@H]2NC)[C@@H](N/C(N)=N\\[H])[C@@H]1O", "organism": "Salmonella enterica", "test": "microbial growth", "conditions": "20 h, pH 7", "measurement": "MIC", "result": "64 µg/mL"}
{"SMILES": "O=C(O)CN1C(=O)/C(=C/c2ccc(-c3ccc(N(c4ccccc4)c4ccccc4)cc3)cc2)SC1=S", "organism": "Bacillus cereus", "test": "microbial killing, broth dilution", "system": "ATCC10876", "measurement": "MBC", "result": "31.3 µg/mL"}
